Assay results from PubChem BioAssay.
Active and inactive are the calls of the source.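 How the source made its calls, unless noted: active means fluorescence slope after compound addition differing from the mean of all screened samples at 99.7% confidence, in either direction; inactive means the rest.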

Tests used:
[1] = inhibitors of TNFa-induced NFkB p65 translocation, primary screen, imaging, HUVEC, MLSMR starter and 10KST1 sets (AID 438;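 active means inhibition above 20% together with a positive visual image hit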;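 further: compound added about 3h40 before a 20 min TNFalpha stimulation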;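 on inhibition: signal is the nuclear over cytoplasmic p65 intensity ratio per well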); settings: HUVEC TNFa-induced p65 nuclear translocation; cell count: measured here: nuclei count (cytotoxicity indicator), at 2.08 µM; inhibition: at 2 µM, stronger effect = higher value, 0% TNFa-plus-vehicle, 100% no-TNFa wells
[2] = endothelial E-selectin expression blockers – imaging, HUVEC, immunofluorescence, MLSMR starter and 10KST1 sets, primary screen (AID 487;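 active means visually confirmed hit in the image check and inhibition above 20%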;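 on inhibition: signal is fraction of cell area covered by stained E-selectin grains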;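 on nuclei count: 100% = median nuclei count of all wells on the same plate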); settings: HUVEC TNFalpha-induced E-selectin immunofluorescence imaging, at 2 µM; inhibition: stronger effect = higher value; nuclei count: measured here: cell number, toxicity
[3] = Primary imaging screen for DUSP6 inhibitors that restore phospho-Erk in transfected HeLa cells, chemical complementation (AID 609;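 active means compounds giving at least 50% inhibition in the cell-based MKP-3 phosphatase rescue imaging test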;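 on inhibition: phospho-Erk level distribution per well compared with pooled transfected vehicle control wells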); settings: HeLa MKP-3 transfected, phospho-Erk imaging KS statistic, at 10 µM, cells stimulated with TPA for 15 min
[4] = target: Dual specificity protein phosphatase 6 (Homo sapiens) (UniProt Q16828); assay: as above; settings: HeLa MKP-3 transfected, phospho-Erk imaging KS statistic; at 10 µM; stronger effect = higher value; cells stimulated with TPA for 15 min
Chain of Dual specificity protein phosphatase 6 (Homo sapiens) (Q16828 whole entry, looked up): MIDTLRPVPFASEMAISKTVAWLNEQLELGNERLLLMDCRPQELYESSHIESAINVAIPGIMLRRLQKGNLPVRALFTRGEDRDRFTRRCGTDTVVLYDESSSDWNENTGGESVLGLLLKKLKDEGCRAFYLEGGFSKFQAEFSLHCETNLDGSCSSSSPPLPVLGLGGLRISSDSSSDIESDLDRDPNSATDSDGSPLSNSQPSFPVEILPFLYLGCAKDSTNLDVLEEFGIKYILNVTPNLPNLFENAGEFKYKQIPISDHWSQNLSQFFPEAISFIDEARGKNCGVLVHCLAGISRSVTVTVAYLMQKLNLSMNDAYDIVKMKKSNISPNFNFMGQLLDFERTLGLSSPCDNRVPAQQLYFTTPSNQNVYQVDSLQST

[5] = target: Voltage-gated potassium channel subunit beta-2 (Rattus norvegicus) (UniProt P62483); assay: inhibitors of rat Kvbeta2 reductase activity – biochemical, NADPH fluorescence, primary screen (AID 622;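 active means fluorescence slope higher than the sample average by over 3 SD, cut at about -0.22 in these data, passing the limit was not always enough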;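 further: slope of raw intensity against log time taken from 70 to 1610 s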); settings: recombinant KvBeta, 4-cyanobenzaldehyde reduction, at 10 µM, stronger effect = higher value
Chain of Voltage-gated potassium channel subunit beta-2 (Rattus norvegicus) (P62483 whole entry, looked up): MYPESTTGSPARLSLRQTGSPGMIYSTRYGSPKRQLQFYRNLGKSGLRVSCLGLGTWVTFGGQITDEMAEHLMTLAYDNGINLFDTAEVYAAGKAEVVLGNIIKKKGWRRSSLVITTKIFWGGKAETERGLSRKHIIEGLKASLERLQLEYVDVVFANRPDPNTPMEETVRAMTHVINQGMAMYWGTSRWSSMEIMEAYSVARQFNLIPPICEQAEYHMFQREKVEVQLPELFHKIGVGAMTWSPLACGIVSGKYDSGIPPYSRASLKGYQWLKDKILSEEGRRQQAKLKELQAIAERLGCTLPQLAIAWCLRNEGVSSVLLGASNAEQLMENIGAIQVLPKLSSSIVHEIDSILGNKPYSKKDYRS

[6] = target: Voltage-gated potassium channel subunit beta-2 (Rattus norvegicus) (UniProt P62483); assay: enhancers of rat Kvbeta2 NADPH turnover – biochemical, NADPH fluorescence, primary screen (AID 623;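 active means NADPH fluorescence slope more negative than the mean of all samples by about 3 SD, 99.7% confidence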;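 further: fluorescence intensity change per second fitted from 20 to 320 s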); settings: Recombinant KvBeta, NADPH fluorescence decrease slope, 10 min; at 10 µM; stronger effect = lower value
[7] = target: Alpha-2C adrenergic receptor (Homo sapiens) (UniProt P18825); assay: compounds altering alpha2C-coupled GIRK flux – cell-based, HEK293 alpha2C/GIRK1/2, thallium flux, primary screen (AID 624); settings: thallium flux BTC fluorescence, at 10 µM, actives lie on both sides;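 further: slope of fluorescence ratio to pre-addition baseline per second over 15 to 24 s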
Chain of Alpha-2C adrenergic receptor (Homo sapiens) (P18825 whole entry, looked up): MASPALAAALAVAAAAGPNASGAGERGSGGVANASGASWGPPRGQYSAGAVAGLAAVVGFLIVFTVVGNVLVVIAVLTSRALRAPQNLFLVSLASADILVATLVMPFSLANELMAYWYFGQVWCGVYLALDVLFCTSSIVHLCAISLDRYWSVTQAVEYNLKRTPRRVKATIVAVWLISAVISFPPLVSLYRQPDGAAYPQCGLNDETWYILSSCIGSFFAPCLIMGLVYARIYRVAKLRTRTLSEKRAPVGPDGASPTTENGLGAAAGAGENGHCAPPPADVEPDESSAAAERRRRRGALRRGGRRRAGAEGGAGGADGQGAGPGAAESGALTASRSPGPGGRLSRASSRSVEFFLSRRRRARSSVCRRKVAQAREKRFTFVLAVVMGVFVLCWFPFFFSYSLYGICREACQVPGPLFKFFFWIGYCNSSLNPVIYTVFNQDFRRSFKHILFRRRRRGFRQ

[8] = inhibitors of larval lipid processing in zebrafish, primary screen, whole organism, PED6 fluorescence, gall bladder and intestine (AID 686;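 active means a full or partial loss of lipid-probe fluorescence in the fish gall bladder, intestine or both, judged by eye; inactive means no fluorescence loss, or compound toxic to the fish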;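 further: larvae 5 to 7 days old with five fish per well; signal comes from phospholipase A2 cleavage of quenched PED6 carried via bile; overnight exposure to compound and PED6 before scoring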); settings: Zebrafish larvae PED6 lipid processing, fluorescence scoring; screened at 20 µM (by protocol)
How it was run: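 Doses: 20 µM single dose. Test system: live zebrafish larvae aged 5-7 days, whole organism. Quantity: five larvae per well. Measured by: By-eye fluorescence microscopy. Reagent: ingested quenched lipid PED6 at 100 nM. Read-out: visual per-well fluorescence inhibition score. Times: overnight exposure of larvae to compound plus PED6.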

[9] = loss of swimming-algae plug formation – whole organism, Chlamydomonas reinhardtii, WT vs cilia-less mutant, absorbance, 96-well, primary screen (AID 463189;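 active means inhibition at or above 50% relative to wild type and mutant plate controls; inactive means inhibition below 50%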;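 further: 0% = wild type cc124 cells in DMSO and 100% = ciliumless bld1 mutant cells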); settings: Chlamydomonas reinhardtii gravitaxis, OD600 absorbance, 2 days; at 10 µM; stronger effect = higher value
[10] = measured here: cell density z-score
[11] = measured here: nuclear c-Myc green intensity z-score
[12] = measured here: nuclear pErk red intensity z-score, stronger effect = higher value

Row | Compound | cell count [1] | inhibition [1] | inhibition [2] | nuclei count [2] | z-score [3, 10] | z-score [3, 11] | z-score [3, 12] | inhibition [4] | fluorescence slope [5] | NADPH fluorescence slope [6] | slope [7] | outcome [8] | inhibition [9]
1 | COc1ccc(OC)c(C2=Nn3c(nnc3-c3ccco3)SC2)c1 | 675 | 1.9% (inactive) | -139% (inactive) | 150% | -0.0454 | 1.22 | 0.484 | -2.47% (inactive) | -0.399 (inactive) | -0.000127 (inactive) | 0.00666 (inactive) | inactive | -10.3% (inactive)
2 | CCOc1ccc(/C(O)=C2/C(=O)C(=O)N(CCN(C)C)C2c2ccccc2)cc1Cl (stereo unspecified) | 539 | -10.3% (inactive) | -64% (inactive) | 156% | 2.52 | 0.178 | -1.22 | 2.92% (inactive) | -0.502 (inactive) | -5.4e-05 (inactive) | 0.00531 (inactive) | inactive | 2.01% (inactive)
3 | CC(=O)Nn1cnc2c(c1=O)C1(CCCC1)Cc1ccccc1-2 | 520 | -1.9% (inactive) | 29.6% (inactive) | 113% | -0.985 | 1.83 | 1.16 | -2.69% (inactive) | -0.382 (inactive) | -2e-06 (inactive) | 0.0042 (inactive) | inactive | 43% (inactive)
4 | Cc1ccccc1OCC(O)Cn1c(N2CCN(c3ccccc3)CC2)nc2c1c(=O)[nH]c(=O)n2C (stereo unspecified) | 519 | -0.6% (inactive) | -227% (inactive) | 134% | -0.379 | -1.18 | 0.818 | 8.76% (inactive) | -0.537 (inactive) | -3.2e-05 (inactive) | 0.00634 (inactive) | inactive | 22.7% (inactive)
5 | O=C(CNC1C(=O)Nc2ccccc21)Sc1ccccc1 (stereo unspecified) | 636 | -12.1% (inactive) | -63.1% (inactive) | 118% | 1.09 | -0.106 | -0.738 | 14.4% (inactive) | -0.383 (inactive) | -1.8e-06 (inactive) | 0.00502 (inactive) | inactive | -11.8% (inactive)
6 | c1ccc(-c2nnc3n2N=C(c2ccc4c(c2)OCO4)CS3)nc1 | 626 | -5% (inactive) | -177% (inactive) | 144% | 0.439 | 0.912 | 0.545 | -11.5% (inactive) | -0.406 (inactive) | -0.000131 (inactive) | 0.00609 (inactive) | inactive | -7.21% (inactive)
7 | CCn1c(SCC(=O)O)nc2sc3c(c2c1=O)CCC3 | 664 | -3.3% (inactive) | 9.9% (inactive) | 171% | -0.751 | -1.02 | -0.615 | 2.71% (inactive) | -0.405 (inactive) | -5.6e-05 (inactive) | 0.00483 (inactive) | inactive | -0.935% (inactive)
8 | CCOC(=O)CC(=O)CSc1nc2c(cc1C#N)CCCCC2 | 510 | -8.3% (inactive) | -29.1% (inactive) | 114% | -0.0989 | -0.82 | 0.239 | 6.51% (inactive) | -0.342 (inactive) | -3e-05 (inactive) | 0.00873 (inactive) | inactive | 12.7% (inactive)
9 | COC(=O)c1cc(OC)c(OC)cc1N | 358 | -11.5% (inactive) | 9.3% (inactive) | 135% | 0.282 | 0.254 | 0.0446 | -12.3% (inactive) | -0.385 (inactive) | -0.000132 (inactive) | 0.00592 (inactive) | inactive | -2.54% (inactive)
10 | CCNC(=O)Nn1c(C)nnc1C | 604 | 5% (inactive) | 15.6% (inactive) | 129% | -0.49 | 0.191 | -0.43 | -8.27% (inactive) | -0.469 (inactive) | -0.000298 (inactive) | 0.00578 (inactive) | inactive | 7.13% (inactive)
11 | Cc1cccc(Nc2ncnc3ccccc23)c1 | 458 | -5.2% (inactive) | -1% (inactive) | 123% | -0.619 | 0.167 | -0.509 | 18.2% (inactive) | -0.519 (inactive) | -6.7e-05 (inactive) | 0.00506 (inactive) | inactive | 2.93% (inactive)
12 | Cc1ccc(C2/C(=C(/O)c3ccc(OC(C)C)cc3)C(=O)C(=O)N2CCN2CCOCC2)cc1 (stereo unspecified) | 526 | -2% (inactive) | 7.7% (inactive) | 166% | 0.417 | 1.31 | 0.598 | -2.91% (inactive) | -0.295 (inactive) | 1.7e-05 (inactive) | 0.00456 (inactive) | inactive | 2.83% (inactive)
13 | CCOC(=O)c1ccccc1OCc1cc(/C=N/n2cncn2)ccc1OC | 430 | -16.8% (inactive) | -87.5% (inactive) | 169% | 0.277 | 0.212 | -0.384 | -2.29% (inactive) | -0.358 (inactive) | 1.8e-05 (inactive) | 0.00447 (inactive) | inactive | -0.944% (inactive)
14 | CC1C[C@@]2(NC(=O)NC2=O)C(C)CN1C (stereo partly specified) | 510 | -6.8% (inactive) | -91.9% (inactive) | 118% | 1.06 | -0.13 | -0.779 | -3.98% (inactive) | -0.499 (inactive) | -0.000117 (inactive) | 0.00539 (inactive) | inactive | 6.02% (inactive)
15 | COc1ccccc1-c1nn2c(-c3ccco3)nnc2s1 | 544 | -2.9% (inactive) | -39.4% (inactive) | 162% | 0.365 | -0.311 | -0.198 | -2.47% (inactive) | -0.42 (inactive) | -8.7e-05 (inactive) | 0.00698 (inactive) | inactive | 10.9% (inactive)
16 | COCCNc1cc(C)c(C#N)c2nc3ccccc3n12 | 564 | 2.6% (inactive) | -78.8% (inactive) | 108% | -2.44 | 1.04 | -1.31 | 13.9% (inactive) | -0.383 (inactive) | 1.2e-06 (inactive) | 0.00535 (inactive) | inactive | -12.3% (inactive)
17 | O=C(O)CC(NC(=O)COc1ccc(Cl)cc1Cl)C(=O)O (stereo unspecified) | 629 | -19.5% (inactive) | -11.7% (inactive) | 197% | 0.18 | 0.773 | 0.0309 | -9.66% (inactive) | -0.404 (inactive) | -7.4e-05 (inactive) | 0.00527 (inactive) | inactive | 0.167% (inactive)
18 | O=c1c(F)cn(C2CCCO2)c(=O)n1Cc1ccccc1Cl (stereo unspecified) | 614 | 1.6% (inactive) | 11.4% (inactive) | 203% | 0.269 | 0.415 | 0.187 | 0.671% (inactive) | -0.534 (inactive) | -7.3e-05 (inactive) | 0.00591 (inactive) | inactive | 4.11% (inactive)
19 | COC(=O)CN(c1cc(OC)ccc1OC)S(=O)(=O)c1ccc(OC)c(OC)c1 | 365 | -5% (inactive) | -37.1% (inactive) | 130% | -0.822 | 0.297 | -0.958 | -2.59% (inactive) | -0.417 (inactive) | -0.000193 (inactive) | 0.00438 (inactive) | inactive | -0.193% (inactive)
20 | Cn1c(=O)cc(NCc2ccccc2)[nH]c1=O | 451 | -5.5% (inactive) | -114% (inactive) | 164% | 1.39 | -0.42 | -0.956 | -0.624% (inactive) | -0.333 (inactive) | 5.7e-06 (inactive) | 0.00621 (inactive) | inactive | -4.62% (inactive)
21 | Nc1ccc2ncccc2c1N | 537 | -10% (inactive) | -47.1% (inactive) | 103% | 0.673 | 1.61 | 0.017 | -9.66% (inactive) | -0.517 (inactive) | -2.1e-05 (inactive) | 0.0034 (inactive) | inactive | -1.57% (inactive)
22 | COc1cc(C2C(C#N)=C(N)Oc3cc(C)n(CCc4ccccc4)c(=O)c32)cc2c1OCO2 (stereo unspecified) | 331 | -2.4% (inactive) | -42.5% (inactive) | 165% | -0.617 | 1.54 | 1.26 | 11.4% (inactive) | -0.433 (inactive) | -0.000158 (inactive) | 0.00471 (inactive) | inactive | 11.9% (inactive)
23 | CCC1(C)Cc2c(sc3nc4n(c(=O)c23)CCS4)CO1 (stereo unspecified) | 596 | -14.8% (inactive) | -109% (inactive) | 182% | -1.93 | -0.473 | 1.15 | -6.86% (inactive) | -0.336 (inactive) | -1e-05 (inactive) | 0.00519 (inactive) | inactive | 5.08% (inactive)
24 | O=C(O)CC(SCc1ccc(C(=O)O)o1)C(=O)O (stereo unspecified) | 330 | -17.8% (inactive) | -29.5% (inactive) | 105% | 1.04 | -0.311 | -0.367 | 5.57% (inactive) | -0.528 (inactive) | -7.5e-06 (inactive) | 0.00659 (inactive) | inactive | 48.4% (inactive)
25 | Cc1ccc(C(C)C)c(OCCNc2nc3c(c(=O)n(C)c(=O)n3C)n2C)c1 | 605 | -26.5% (inactive) | -61.7% (inactive) | 165% | -0.12 | -0.388 | 2.45 | -4.27% (inactive) | -0.422 (inactive) | -5.2e-05 (inactive) | 0.0063 (inactive) | inactive | -2.79% (inactive)
26 | CCOC(=O)c1c(CN2CCN(C)CC2)n(C)c2cc(Br)c(OC)cc12 | 320 | -0.7% (inactive) | -50.3% (inactive) | 138% | -0.018 | 0.891 | 1.91 | -12.3% (inactive) | -0.462 (inactive) | -0.000148 (inactive) | 0.00634 (inactive) | inactive | 53.1% (active)
27 | CN1CCN(CCCCC(=O)c2ccccc2)CC1 | 600 | -9.1% (inactive) | 14.9% (inactive) | 183% | 0.5 | -1.07 | -0.798 | -6.06% (inactive) | -0.397 (inactive) | 1.3e-06 (inactive) | 0.00562 (inactive) | inactive | 68.4% (active)
